pIC50: −log10 of the molar value. Active and inactive are the calls of the source. The rule behind the calls is not given here.
Columns and labels:
[1] = target: T1, Kynurenine/alpha-aminoadipate aminotransferase, mitochondrial (Homo sapiens, UniProt Q8N5Z0); test: Inhibition of human recombinant KAT2 assessed as conversion of L-kynurenine into kynurenic acid after 15 to 20 hrs
Outline: (§1)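 Human and rat KAT II enzyme assays run with 30 nM enzyme; IC50 reported as geometric mean of at least three independent determinations (some n = 1 or 2).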
Target sequence in this assay (Q8N5Z0 whole entry): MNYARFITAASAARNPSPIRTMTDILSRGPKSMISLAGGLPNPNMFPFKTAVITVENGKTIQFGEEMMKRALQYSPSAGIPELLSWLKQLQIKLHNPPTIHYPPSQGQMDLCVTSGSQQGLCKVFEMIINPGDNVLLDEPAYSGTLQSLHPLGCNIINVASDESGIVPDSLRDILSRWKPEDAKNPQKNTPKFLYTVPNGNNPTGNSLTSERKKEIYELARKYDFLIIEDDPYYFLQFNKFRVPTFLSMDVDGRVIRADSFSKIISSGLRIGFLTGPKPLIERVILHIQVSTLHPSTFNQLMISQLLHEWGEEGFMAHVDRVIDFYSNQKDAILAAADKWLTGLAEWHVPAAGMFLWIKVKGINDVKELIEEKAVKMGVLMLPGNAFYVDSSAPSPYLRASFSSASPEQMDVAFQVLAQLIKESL

[2] = target: Kynurenine/alpha-aminoadipate aminotransferase, mitochondrial (Rattus norvegicus, UniProt Q64602); test: Inhibition of rat recombinant KAT2 assessed as conversion of L-kynurenine into kynurenic acid after 15 to 20 hrs; outline: as §1
Chain of Kynurenine/alpha-aminoadipate aminotransferase, mitochondrial (Rattus norvegicus, UniProt Q64602) (Q64602 whole entry): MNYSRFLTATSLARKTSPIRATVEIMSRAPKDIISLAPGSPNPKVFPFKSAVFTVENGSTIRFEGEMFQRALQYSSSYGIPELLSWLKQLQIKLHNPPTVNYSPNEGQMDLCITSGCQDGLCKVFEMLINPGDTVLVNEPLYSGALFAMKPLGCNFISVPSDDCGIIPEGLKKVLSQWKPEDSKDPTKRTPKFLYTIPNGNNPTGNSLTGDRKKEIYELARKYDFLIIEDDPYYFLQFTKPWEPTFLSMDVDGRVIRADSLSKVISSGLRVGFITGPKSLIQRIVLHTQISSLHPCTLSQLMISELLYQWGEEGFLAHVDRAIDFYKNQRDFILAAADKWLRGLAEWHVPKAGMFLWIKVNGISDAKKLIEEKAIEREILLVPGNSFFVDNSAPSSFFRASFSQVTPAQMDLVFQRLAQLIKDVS

[3] = target: Kynurenine/alpha-aminoadipate aminotransferase, mitochondrial (Rattus norvegicus) (UniProt Q64602); test: Ratio of Kinact to Ki for rat recombinant KAT2 using L-kynurenine as substrate
Chain of Kynurenine/alpha-aminoadipate aminotransferase, mitochondrial (Rattus norvegicus) (Q64602 30-425 limits assumed): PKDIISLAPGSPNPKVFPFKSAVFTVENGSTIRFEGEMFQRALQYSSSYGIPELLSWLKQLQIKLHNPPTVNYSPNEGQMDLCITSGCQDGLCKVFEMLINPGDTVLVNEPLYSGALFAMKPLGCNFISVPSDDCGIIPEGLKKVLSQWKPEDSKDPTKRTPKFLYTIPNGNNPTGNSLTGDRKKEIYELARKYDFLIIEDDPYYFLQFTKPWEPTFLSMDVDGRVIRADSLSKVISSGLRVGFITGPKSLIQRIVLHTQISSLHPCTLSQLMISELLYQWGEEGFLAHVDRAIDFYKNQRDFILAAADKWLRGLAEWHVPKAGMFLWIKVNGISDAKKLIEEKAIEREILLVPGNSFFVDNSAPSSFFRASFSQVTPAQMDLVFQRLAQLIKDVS
Outline: (§2)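 Second-order rate constant kinact/Ki determined for human and rat KAT II; values are geometric or arithmetic means of at least three experiments (some n = 2).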

[4] = target: T1, Kynurenine/alpha-aminoadipate aminotransferase, mitochondrial; test: Ratio of Kinact to Ki for human recombinant KAT2 using L-kynurenine as substrate; outline: as §2
Target sequence in this assay (Q8N5Z0 30-425 limits assumed): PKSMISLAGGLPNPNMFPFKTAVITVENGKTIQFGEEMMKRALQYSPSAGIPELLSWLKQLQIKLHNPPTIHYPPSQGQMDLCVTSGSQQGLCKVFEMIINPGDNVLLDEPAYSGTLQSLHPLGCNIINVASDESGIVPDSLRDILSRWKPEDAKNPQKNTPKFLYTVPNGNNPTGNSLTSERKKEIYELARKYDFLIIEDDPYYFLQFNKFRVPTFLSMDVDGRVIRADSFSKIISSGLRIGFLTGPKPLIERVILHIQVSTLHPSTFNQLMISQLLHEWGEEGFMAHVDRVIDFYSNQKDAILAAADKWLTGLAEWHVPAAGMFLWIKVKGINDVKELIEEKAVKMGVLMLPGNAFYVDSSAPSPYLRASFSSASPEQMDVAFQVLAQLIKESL

[5] = Drug level in Sprague-Dawley rat cerebrospinal fluid at 10 mg/kg, sc after 0.25 hrs; format: ADME, organism-based; design: dose 10 mg/kg, route subcutaneous; settings: read-out: Drug uptake
Outline: (§3)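 Rats dosed 10 mg/kg subcutaneously; drug levels measured in CSF and plasma/brain at 0.25 h post-dose; free levels derived using measured rat brain and plasma unbound fractions.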

[6] = test system: Brain; test: Free brain concentration in Sprague-Dawley rat at 10 mg/kg, sc after 0.25 hrs; format: ADME, organism-based; design: dose 10 mg/kg, route subcutaneous; settings: in vivo; outline: as §3
[7] = test system: Plasma; test: Free plasma concentration in Sprague-Dawley rat at 10 mg/kg, sc after 0.25 hrs; format: ADME, organism-based; design: dose 10 mg/kg, route subcutaneous; settings: in vivo; outline: as §3
[8] = Fraction unbound in rat brain at 1 uM by equilibrium dialysis method; format: ADME, tissue-based
[9] = Fraction unbound in rat plasma at 1 uM by equilibrium dialysis method; format: ADME, cell-free
[10] = target: T2, Kynurenine--oxoglutarate transaminase 1 (Homo sapiens, UniProt Q16773); test: Inhibition of human KAT1
T2 sequence (Q16773 whole entry): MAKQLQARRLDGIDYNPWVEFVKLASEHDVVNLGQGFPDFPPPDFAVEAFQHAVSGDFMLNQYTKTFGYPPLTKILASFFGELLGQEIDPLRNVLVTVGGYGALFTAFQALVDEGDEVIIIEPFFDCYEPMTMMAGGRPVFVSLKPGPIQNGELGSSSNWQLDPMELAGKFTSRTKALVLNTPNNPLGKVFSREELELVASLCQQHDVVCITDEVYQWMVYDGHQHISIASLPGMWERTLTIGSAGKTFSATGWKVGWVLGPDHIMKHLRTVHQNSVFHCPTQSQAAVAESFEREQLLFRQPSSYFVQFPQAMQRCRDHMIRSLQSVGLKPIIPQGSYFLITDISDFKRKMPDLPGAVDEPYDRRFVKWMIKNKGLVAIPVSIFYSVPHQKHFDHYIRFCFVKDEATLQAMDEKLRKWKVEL

[11] = target: Kynurenine--oxoglutarate transaminase 3 (Homo sapiens, UniProt Q6YP21); test: Inhibition of human KAT3
Chain of Kynurenine--oxoglutarate transaminase 3 (Q6YP21 whole entry): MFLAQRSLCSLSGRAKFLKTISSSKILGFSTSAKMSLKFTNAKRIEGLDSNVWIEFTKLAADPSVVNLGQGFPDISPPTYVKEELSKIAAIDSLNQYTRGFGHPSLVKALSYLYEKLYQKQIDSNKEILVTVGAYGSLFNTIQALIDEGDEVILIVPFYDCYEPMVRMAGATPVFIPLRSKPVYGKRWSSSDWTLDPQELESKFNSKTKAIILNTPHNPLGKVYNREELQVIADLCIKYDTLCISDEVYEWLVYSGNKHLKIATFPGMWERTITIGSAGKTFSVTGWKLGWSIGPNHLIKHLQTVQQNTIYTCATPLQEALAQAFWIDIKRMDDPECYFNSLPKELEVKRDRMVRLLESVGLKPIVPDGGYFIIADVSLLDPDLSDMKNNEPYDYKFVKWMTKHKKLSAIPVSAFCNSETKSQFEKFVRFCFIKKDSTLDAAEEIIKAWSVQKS

[12] = Inhibition of human KAT4
[13] = Lipophilicity, log D of the compound; format: physicochemical; settings: octanol/water
[14] = Ratio of free drug level in plasma to brain in Sprague-Dawley rat at 10 mg/kg, sc after 0.25 hrs; format: ADME, organism-based; design: dose 10 mg/kg, route subcutaneous; settings: in vivo
Outline: (§4)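 Rat dosed 10 mg/kg sc; drug concentrations in plasma, brain and CSF measured at 0.25 h. Free plasma and free brain levels corrected using fraction unbound from rat plasma protein binding and brain binding assays. Exposure ratios taken from free plasma, free brain and CSF concentrations.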

[15] = Ratio of free drug level in cerebrospinal fluid to brain in Sprague-Dawley rat at 10 mg/kg, sc after 0.25 hrs; format: ADME, organism-based; design: dose 10 mg/kg, route subcutaneous; settings: in vivo; outline: as §4
[16] = test system: Rattus norvegicus; test: Reduction of […] level in freely moving Sprague-Dawley rat dialysates from prefrontal cortex at 10 mg/kg, sc after 1 hr by microdialysis analysis relative to control; format: functional; design: scale not given: the % may be the effect or the level left; settings: route subcutaneous
Outline: (§5)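 Freely moving rats given 10 mg/kg sc at time 0; KYNA in prefrontal cortex dialysates monitored over time by microdialysis; expressed as percent of each animal's basal KYNA, means ± SEM, n = 11–14 per group.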

[17] = test system: Rattus norvegicus; test: Reduction of […] level in freely moving Sprague-Dawley rat dialysates from prefrontal cortex at 10 mg/kg, sc after 20 hrs by microdialysis analysis; format: functional, organism-based; design: dose 10 mg/kg; outline: as §5

Row | Structure (SMILES) | pIC50 [1] | pIC50 [2] | Ratio [3] | Ratio [4] | other results
1 | CC1(N)Cc2ccccc2N(O)C1=O (configuration not stated) | < 5.00 | < 5.00 | – | – | –
2 | CON1C(=O)[C@@H](N)Cc2ccccc21 | < 5.00 | < 5.00 | – | – | –
3 | N[C@H]1Cc2ccccc2NC1=O | < 5.00 | – | – | – | –
4 | N[C@H]1Cc2c(F)cccc2N(O)C1=O | 7.35 | 5.69 | – | 6680 M⁻¹ s⁻¹ | –
5 | Cc1cccc2c1C[C@H](N)C(=O)N2O | 6.50 | < 5.00 | – | – | –
6 | N[C@H]1Cc2cccc(Cl)c2N(O)C1=O | 6.60 | < 5.00 | – | 42 M⁻¹ s⁻¹ | –
7 | N[C@@H]1Cc2ccccc2N(O)C1=O | 6.66 | 5.93 | – | – | –
8 | COc1cccc2c1C[C@H](N)C(=O)N2O | 6.75 | < 5.31 | – | 1940 M⁻¹ s⁻¹ | –
9 | Cc1cccc2c1N(O)C(=O)[C@@H](N)C2 | 5.98 | < 5.00 | – | – | –
10 | N[C@H]1Cc2c(Cl)cccc2N(O)C1=O | 6.46 | < 5.10 | – | 9.5 M⁻¹ s⁻¹ | –
11 | COc1cccc2c1N(O)C(=O)[C@@H](N)C2 | 6.24 | < 5.00 | – | 21.3 M⁻¹ s⁻¹ | –
12 | N[C@H]1Cc2cccc(C(F)(F)F)c2N(O)C1=O | 6.76 | < 5.17 | – | 541 M⁻¹ s⁻¹ | –
13 | N[C@H]1Cc2c(cccc2C(F)(F)F)N(O)C1=O | < 5.00 | < 5.00 | – | – | –
14 | N[C@H]1Cc2cccc(F)c2N(O)C1=O | 7.40 | 6.20 | 57 M⁻¹ s⁻¹ | 5310 M⁻¹ s⁻¹ | –
15 | C[C@H]1c2ccccc2N(O)C(=O)[C@H]1N | – | < 5.88 | – | – | –

Further lines, with some results ahead:

Row | pIC50 [1] | pIC50 [2] | Ratio [3] | Ratio [4] | Structure (SMILES) | other results
16 | 7.43 | 6.43 | 590 M⁻¹ s⁻¹ | 33400 M⁻¹ s⁻¹ | Cc1ccc2c(c1)N(O)C(=O)[C@@H](N)C2 | –
17 | 7.64 | 6.58 | 573 M⁻¹ s⁻¹ | 18500 M⁻¹ s⁻¹ | N[C@H]1Cc2ccccc2N(O)C1=O | concentration at 0.25 h [5]: 4.06 µM; Drug uptake(free) [6]: 3.76 µM; Cp(f) [7]: 10.2 µM; fraction unbound at 1 µM [8]: 0.393; fraction unbound at 1 µM [9]: 0.893; pIC50 [10]: 4.66; pIC50 [11]: 4.96; pIC50 [12]: < 4.30; logD [13]: -0.7; Ratio [14]: 2.7; Ratio [15]: 1.1; Activity [16]: 50%; Activity [17]: inactive
18 | 7.54 | 6.31 | 102 M⁻¹ s⁻¹ | 15300 M⁻¹ s⁻¹ | N[C@H]1Cc2cc(C(F)(F)F)ccc2N(O)C1=O | –
19 | 7.66 | 6.86 | 1840 M⁻¹ s⁻¹ | 31700 M⁻¹ s⁻¹ | COc1ccc2c(c1)N(O)C(=O)[C@@H](N)C2 | –
20 | 7.44 | 6.59 | 465 M⁻¹ s⁻¹ | 19000 M⁻¹ s⁻¹ | N[C@H]1Cc2cc(Cl)ccc2N(O)C1=O | –
21 | 7.52 | 6.40 | 167 M⁻¹ s⁻¹ | 11900 M⁻¹ s⁻¹ | Cc1ccc2c(c1)C[C@H](N)C(=O)N2O | –
22 | 7.54 | 6.93 | 1170 M⁻¹ s⁻¹ | 28300 M⁻¹ s⁻¹ | N[C@H]1Cc2ccc(Cl)cc2N(O)C1=O | –
